We go through 9 compounds from ChEMBL document CHEMBL4265955, “Synthesis and antiproliferative activity of podocarpane and totarane derivatives” (Eur J Med Chem, 2018).

Data set [1] concerns MCF7. The experiment in a line: Antiproliferative activity against human MCF7 cells after 3 days by sulforhodamine B assay. The data set is classed as functional, cell-based. Conditions: MCF7, 72 h. Put shortly: (§1)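 Cells grown in DMEM with 10% heat-inactivated FBS, penicillin-streptomycin and 2 mM L-glutamine at 37°C, 5% CO2. Seeded at 5 x 10^3 cells/cm², exposed 24 h later to increasing compound concentrations for 3 days. Fixed with cold 10% TCA, stained with 0.4% SRB, dye solubilized in 10 mM Tris pH 10.5, OD read at 492 nm. IC50 taken by linear interpolation of semilog dose-response curve; seven biological replicates, mean ± SEM.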

Data set [2] has as its system A549. The experiment in a line: Antiproliferative activity against human A549 cells after 3 days by sulforhodamine B assay. The data set is classed as functional, cell-based. Particulars: A549, 72 h. A digest of the protocol:
as §1

Data set [3] deals with T84. As to the kind of experiment: Antiproliferative activity against human T84 cells after 3 days by sulforhodamine B assay. The data set is classed as functional, cell-based. Particulars: T84, 72 h. Put shortly:
as §1

Data set [4] concerns PBMC. As to the kind of experiment: Cytotoxicity against human PBMC assessed as reduction in cell viability at 0.5 uM by MTT assay relative to control. The data set is classed as cell-based. A digest of the protocol: (§2)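 PBMC isolated from healthy donor blood by density gradient centrifugation (Histopaque-1077), cultured in RPMI-1640 with 20% FBS, penicillin-streptomycin and 2 mM glutamine at 37°C, 5% CO2. Cells exposed to increasing compound concentrations for 3 days. Viability read by MTT at 570 and 595 nm and expressed versus untreated control cultures.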

The nature of data set [5]: Cytotoxicity against human PBMC assessed as cell viability at 2.5 uM by MTT assay relative to control. Conditions: PBMC (peripheral blood mononuclear cells), read-out: Activity. The data set is classed as cell-based. Put shortly:
(§3)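 PBMC isolated from healthy donor blood by Histopaque-1077 density gradient centrifugation. Cultured in RPMI-1640 with 20% FBS, penicillin-streptomycin and 2 mM glutamine at 37°C, 5% CO2. Exposed to increasing compound concentrations; viability of non-adherent cultures measured by MTT at 570 and 595 nm and expressed against untreated control cultures.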

Data set [6] can be described thus: Cytotoxicity against human PBMC assessed as cell viability at 1 uM by MTT assay relative to control. The data set is classed as cell-based. Particulars: PBMC (peripheral blood mononuclear cells), read-out: Activity. Put shortly: as §3
Data set [7] in a line: Cytotoxicity against human PBMC assessed as cell viability at 5 uM by MTT assay relative to control. Conditions: PBMC (peripheral blood mononuclear cells), read-out: Activity. The data set is classed as cell-based. A digest of the protocol:
as §3

For data set [8], the system named is PBMC. The experiment in a line: Cytotoxicity against human PBMC assessed as reduction in cell viability at 10 uM by MTT assay relative to control. The data set is classed as cell-based. A digest of the protocol:
as §3

Data set [9] deals with PBMC. As to the kind of experiment: Cytotoxicity against human PBMC assessed as reduction in cell viability at 0.5 to 10 uM by MTT assay. The data set is classed as cell-based. Put shortly: as §2
Data set [10] concerns MCF7. As to the kind of experiment: Potency index, ratio of 5-fluorouracil IC50 to test compound IC50 for human MCF7 cells. The data set is classed as functional.
The test system of data set [11] is A549. The experiment in a line: Induction of apoptosis in human A549 cells assessed as viable cells at IC50 after 24 hrs by Annexin-V-FITC/propidium iodide staining based flow cytometry (reference value: 83.6%). The data set is classed as functional.
Data set [12] deals with A549. As to the kind of experiment: Cell cycle arrest in human A549 cells assessed as accumulation at G2/M phase at IC50 after 24 hrs by propidium iodide staining based flow cytometry (reference value: 8.8%). The data set is classed as functional.
In data set [13] the test system is A549. As to the kind of experiment: Cell cycle arrest in human A549 cells assessed as accumulation at G0/G1 phase at IC50 after 24 hrs by propidium iodide staining based flow cytometry (reference value: 60.6%). The data set is classed as functional.
Data set [14] deals with A549. The experiment in a line: Induction of apoptosis in human A549 cells assessed as total apoptotic cells at IC50 after 24 hrs by Annexin-V-FITC/propidium iodide staining based flow cytometry (reference value: 13.2%). The data set is classed as functional.
For data set [15], the system named is A549. The experiment in a line: Cell cycle arrest in human A549 cells assessed as reduction in accumulation at G2/M phase at IC50 after 48 hrs by propidium iodide staining based flow cytometry. The data set is classed as functional.
The subject of data set [16] is T84. The experiment in a line: Potency index, ratio of 5-fluorouracil IC50 to test compound IC50 for human T84 cells. The data set is classed as functional.
The subject of data set [17] is A549. The experiment in a line: Induction of apoptosis in human A549 cells assessed as increase in Bax to Bcl2 ratio at 0.5 to 1 times IC50 after 24 hrs Western blot analysis. The data set is classed as functional, cell-based. Put shortly: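 A-549 seeded at 4 x 10^4 cells/cm², treated 24 h later at 0x, 0.5x or 1x IC50 for 24 h. Lysed in SDS sample buffer, proteins separated on 12% acrylamide gels and transferred to nitrocellulose. Blocked 1 h in 3% milk/1% BSA/0.5% Tween-20 in PBS. Probed overnight with mouse monoclonal anti-Bax or anti-Bcl-2, then HRP anti-mouse IgG.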

Data set [18] concerns A549. The experiment in a line: Cell cycle arrest in human A549 cells assessed as accumulation at sub-G1 phase at IC50 after 48 hrs by propidium iodide staining based flow cytometry (reference value: 2.6%). The data set is classed as functional.
Data set [19] relates to A549. As to the kind of experiment: Cell cycle arrest in human A549 cells assessed as reduction in accumulation at S phase at IC50 after 48 hrs by propidium iodide staining based flow cytometry. The data set is classed as functional.
In data set [20] the test system is A549. The experiment in a line: Cell cycle arrest in human A549 cells assessed as reduction in accumulation at G1 phase at IC50 after 48 hrs by propidium iodide staining based flow cytometry. The data set is classed as functional.
Data set [21] deals with A549. The experiment in a line: Potency index, ratio of 5-fluorouracil IC50 to test compound IC50 for human A549 cells. The data set is classed as functional.

pIC50: −log10 of the molar value. Active and inactive are the calls of the source. The calls are words filed in the database; no cut-off is given here. Bounds are passed on as bounds.

Turning to `COC(=O)c1cc(O)cc2c1CC[C@H]1[C@@](C)(C(=O)OC)CCC[C@]21C`, the pIC50 in the data set on MCF7 [1], with A549 [2] and in the data set on T84 [3] was < 4.40 in each case.

Regarding `COC(=O)c1cc2c(cc1OC)[C@@]1(C)CCC[C@](C)(C(=O)OC)[C@@H]1CC2`, the pIC50 with MCF7 [1], in the data set on A549 [2] and with T84 [3] was < 4.40 throughout.

Regarding `C=C(C)c1cc(O)cc2c1CC[C@H]1[C@@](C)(C(=O)OC)CCC[C@]21C`, the values for the pIC50 in the data set on MCF7 [1], in the data set with A549 [2] and with T84 [3] were 4.58, 4.63 and 4.51, respectively.

For `COC(=O)[C@@]1(C)CCC[C@]2(C)c3cc(O)cc(C(C)C)c3CC[C@@H]12`, the pIC50 is 4.54 in the data set on MCF7 [1], 4.73 with A549 [2] and 4.52 in the data set on T84 [3].

Take `COC(=O)c1cc2c(cc1O)[C@@]1(C)CCC[C@](C)(C(=O)OC)[C@@H]1CC2`: the results for the pIC50 in the data set on MCF7 [1], in the data set with A549 [2] and with T84 [3] were 4.66, 4.76 and 4.68, respectively.

For `CC(=O)c1cc2c(cc1O)[C@@]1(C)CCC[C@](C)(CO)[C@@H]1CC2`, the pIC50 in the data set on MCF7 [1] was 5.03; in the data set with A549 [2], 5.32; in the data set on T84 [3] it was 5.11.

As to `COC(=O)[C@@]1(C)CCC[C@]2(C)C3=C(CC[C@@H]12)C(C(C)C)=CC(=O)C3=O`, the Activity with PBMC [4] is given as 25%; with PBMC [8], 43.8%; in the data set with PBMC [9] it was “Toxic”. The viability at 2.5 µM in data set [5] was determined as 64.7%. For the same compound, the pIC50 is 5.96 with MCF7 [1], 5.17 with A549 [2] and 4.94 in the data set with T84 [3]. Also, in data set [6], the viability at 1 µM is 69.2%. Moreover, the viability at 5 µM in [7] turned out to be 58.3%.

For the compound `COC(=O)[C@@]1(C)CCC[C@]2(C)c3c(O)c(O)cc(C(C)C)c3CC[C@@H]12`, the “Ratio IC50” value in the data set with MCF7 [10], with T84 [16] and with A549 [21] was 4 in each case. Also, the Activity in the data set on A549 [11] was found to be 54.2%; in the data set on A549 [12], 14.5%; in the data set with A549 [13], 53.7%; with A549 [14], 44%; in the data set on A549 [18] it was 70.1%; with PBMC [8] it was 21.5%. In addition, the outcome with A549 [15], in the data set with A549 [17], in the data set with A549 [19] and with A549 [20] was Active. Moreover, the viability at 2.5 µM in data set [5] was found to be 81.3%. The figures for the negative logarithm of the IC50 (pIC50) in the data set with MCF7 [1], in the data set with A549 [2] and in the data set on T84 [3] were 5.55, 6.22 and 6.00, respectively. For the same compound, the viability at 1 µM in [6] was 86.4%. Besides, the viability at 5 µM in data set [7] is 87.7%.

With `O=c1[nH]cc(F)c(=O)[nH]1` [FLUOROURACIL], the results for the pIC50 in the data set on MCF7 [1], in the data set on A549 [2] and in the data set on T84 [3] were 5.11, 5.15 and 5.47, respectively.
